# Bioassay records deposited in PubChem BioAssay by several laboratories.
# In the library only some 5.5% were active in any assay of this set; here they are far more common.
# PLAP activator = activates human placental alkaline phosphatase; 1.2% of 96,000 active; purified PLAP enzyme, luminescent substrate read-out; active compounds read high; activation fold at 20 µM; in the data active means activation fold above about 2
# Target sequence (P05187 whole entry, looked up): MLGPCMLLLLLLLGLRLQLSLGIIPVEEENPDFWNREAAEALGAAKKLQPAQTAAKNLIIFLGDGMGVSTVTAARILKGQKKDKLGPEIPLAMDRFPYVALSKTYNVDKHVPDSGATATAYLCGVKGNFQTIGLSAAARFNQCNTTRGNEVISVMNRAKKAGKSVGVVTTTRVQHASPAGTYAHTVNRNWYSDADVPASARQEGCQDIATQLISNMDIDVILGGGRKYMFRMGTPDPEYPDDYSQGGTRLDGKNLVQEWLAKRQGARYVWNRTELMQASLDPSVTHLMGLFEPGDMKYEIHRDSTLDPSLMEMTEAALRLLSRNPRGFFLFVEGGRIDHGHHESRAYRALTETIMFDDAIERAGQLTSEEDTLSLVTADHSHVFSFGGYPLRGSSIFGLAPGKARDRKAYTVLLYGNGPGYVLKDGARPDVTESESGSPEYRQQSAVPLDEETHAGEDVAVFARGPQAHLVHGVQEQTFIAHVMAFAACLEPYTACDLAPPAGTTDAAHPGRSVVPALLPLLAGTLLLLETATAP
# PostGolgi ctrl = yeast control strain growth, post-Golgi counter-screen; efflux-deficient yeast background strain, growth absorbance A615, 16 h; inhibition, % at 10 µM; 5% of 98,000 active; AID 738
# PostGolgi yeast = growth inhibition of a yeast mutant, post-Golgi transport screen | post-Golgi transport phenotypic cell assay | inhibition, % at 10 µM | 0.9% of 98,000 active;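 further: yeast cells grown in 1536-well plates; yeast grown about 18 h at 30C before absorbance read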
# E coli WT exp = E. coli BW25113 growth inhibition, expanded screen. 0.15% of 98,000 active. OD600 absorbance. AID 710. growth inhibition, % at 100 µM;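 active means growth inhibition above about 50% at one test dose, limit read from the data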;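 further: growth measured after 20 h incubation at 37 °C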
# Ecoli tolC = E. coli tolC mutant growth inhibition. E. coli BW25113 tolC mutant growth, OD615. growth inhibition, % at 10 µM (by protocol). 2.2% of 65,000 active;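 active means growth inhibition at or above a cutoff equal to the mean over every tested compound plus 3 SD, cut at about 60% in these data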;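 further: growth measured after 20 h incubation at 37 °C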
#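 Test system: tolC-deleted E. coli BW25113 | Medium: LB with kanamycin 50 µg/mL | Compound dosing: Single concentration, 10 µM final per compound | Schedule: 37 °C, 20 h exposure | Measured by: OD at 615 nm | Evaluation: Percent growth inhibition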
# HePTP inh = human HePTP phosphatase inhibition. 0.64% of 110,000 active. recombinant HePTP phosphatase activity, OD absorbance. inhibition, % at 20 µM. AID 521. P35236; in the data active means inhibition above about 50%;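 further: plate controls were vehicle for no effect and reference inhibitor for full effect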
# An asterisk follows results filed as active; · = no result given. Unless noted, no stated cut-off is given here; in the data, active means inhibition above about 30%; inactive means the rest.
SMILES,PLAP activator,PostGolgi ctrl,PostGolgi yeast,E coli WT exp,Ecoli tolC,HePTP inh
CC(C)(C)C1=CC(N)=C(C(C)(C)C)C(=O)C1=O,·,·,·,·,·,1
O=C(Nc1ccccc1O)c1ccccc1I,·,·,·,·,·,6
COc1cc(/C=c2\sc3n(c2=O)C(c2ccccc2)C(c2ccccc2)=NN=3)ccc1O (stereo not given),1,33*,1,-19,·,·
Cc1ccccc1NS(=O)(=O)c1cc(C(=O)N2CCCC2)ccc1C,1.3,4,1,10,-2,2
COc1ccc(NC(=O)N(C2CCCCC2)C(C)c2ccco2)c(OC)c1 (stereo not given),1.3,18,-8,-17,69*,-7
Cc1cc(C)nc(N2CCN(c3nc(C)nc4c3oc3ccccc34)CC2)n1,·,·,·,·,·,-9
O=C1/C(=C\c2ccco2)CC2CC1C/C(=C/c1ccco1)C2=O,·,·,·,·,·,102*
CNC(=S)N1N=C(c2ccc(C)cc2)CC1c1ccc(Br)cc1 (stereo not given),0.9,35*,-9,-18,·,·
CCOc1cc(C2c3c(n[nH]c3C)C(=O)N2c2ccc(Br)cc2)ccc1O (stereo not given),2.3*,6,-5,0,12,0
O=C(CN1CCOCC1)Nc1cccc(Br)c1,0.9,31*,-4,5,-19,-3
Cc1ccccc1C(=O)N1c2c(C)cccc2C(Nc2ccccc2)CC1C (stereo not given),·,·,·,·,·,1
O=C(NC(=S)Nc1c(Cl)cc(Cl)cc1Cl)c1ccco1,·,·,·,·,·,-11
COc1cc(/C=N/N(C)c2ccccc2)ccc1O,1.1,8,-4,-1,·,·
COc1ccc(CC(=O)Nc2cccc(F)c2)cc1OC,·,·,·,·,·,-1
COc1ccccc1C(=O)Nc1nnc(-c2ccc3c(c2)CCCC3)o1,1.8,27,15,-10,98*,2
O=C(c1ccc(F)cc1)c1cn[nH]c1-c1ccccc1O,2.5*,13,14,3,2,-2
O=C(/C=C\c1ccccc1)Nc1ccc(N2CCOCC2)cc1,·,·,·,·,·,-17
CCCCN(C)S(=O)(=O)c1ccc(C(=O)Nc2nnc(CSC)o2)cc1,1.3,3,-6,14,98*,8
CCOC(=O)C1CCN(Cc2cn[nH]c2-c2ccc(C)cc2)CC1,1.4,-10,17,11,92*,3
COCCn1nnnc1C(C(C)C)N1CCOCC1 (stereo not given),0.9,40*,5,2,-5,10
Cn1nc(C(F)(F)F)c(C#N)c1N1CCN(c2ccccc2F)CC1,0.9,3,7,0,·,·
CCOC(=O)N1CCC(N2Cc3cccc(C(=O)NCc4ccc(OC)cc4)c3C2=O)CC1,·,·,·,·,-12,9
CC(C)(C)c1ccc(-c2nnc3sc(-c4ccccn4)nn23)cc1,1.5,35*,-3,-22,15,11
Cc1cc(C)c2cc(CN(CCO)C(=O)Nc3ccc(Cl)cc3)c(=O)[nH]c2c1,0.8,47*,5,-4,-15,4
O=C(CCNc1cccc(C(F)(F)F)c1)c1cccc([N+](=O)[O-])c1,·,·,·,·,·,-1
SMILES,PLAP activator,PostGolgi ctrl,PostGolgi yeast,E coli WT exp,Ecoli tolC,HePTP inh
COc1ccc(N2CCN(C(=O)CSc3nnc(CNc4ccccc4)o3)CC2)cc1,·,-1,3,-11,-1,-4
COc1cc(/C=N/NC(=Nc2ccc(C)cc2)c2nc3ccccc3s2)ccc1O,1.7,55*,0,-8,·,·
O=C(Nc1nc2n(n1)C(c1ccc(Cl)cc1)CC(c1ccc(Cl)cc1)N2)c1ccco1 (stereo not given),1.5,14,-2,-6,61*,2
CC(C)(C)C1(C)OC(O)(C(F)(F)C(F)F)CC1=O (stereo not given),·,·,·,·,·,104*
COc1ccccc1NC(=O)C(=O)NNC(=O)c1ccco1,2.2*,3,8,2,·,·
CN(c1ccccc1)C(c1ccc(F)cc1)c1nnnn1CC1CCCO1 (stereo not given),1.1,22,4,-1,-1,7
CCCC(=O)O[C@H]1C[C@@H](C)N(C(=O)c2ccccc2)c2ccc(C)cc21,1.5,39*,-2,10,·,·
COc1ccc2c(c1OC)C(=O)OC2Nc1ccc(I)cc1 (stereo not given),·,·,·,·,·,0
COc1ccc(C(=O)Nc2cc3nn(-c4ccc(C)cc4)nc3cc2C)cc1,·,·,·,·,·,-3
Cc1nnc(-c2cccc(Br)c2)c2cn(-c3ccc(Br)cc3)nc12,1.1,49*,64*,-6,·,·
